Our source for the IC50 values is BindingDB's records for doi:10.1021/jm000911j (Universidad De Valencia, 2000).

This assay concerns the target Acyl carrier protein,/NADH dehydrogenase [ubiquinone] flavoprotein 1, mitochondrial (Bos taurus, UniProt P25708+P52505). In words: Inhibition of NADH oxidase activity. The essentials:
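Beef-heart submitochondrial particles (sonicated frozen-thawed mitochondria), preactivated with 300 µM NADH, assayed at 22 °C in 50 mM potassium phosphate pH 7.4, 1 mM EDTA (0.28 nM complex I). Aerobic oxidation of 75 µM NADH with no added quinone, followed at 340 nm. Ethanolic compound added cumulatively, 5 min on ice per step, ethanol ≤2%. IC50 is the final concentration giving 50% inhibition.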

Acyl carrier protein,/NADH dehydrogenase [ubiquinone] flavoprotein 1, mitochondrial, sequence (P25708 21-464 limits assumed, other chains not shown): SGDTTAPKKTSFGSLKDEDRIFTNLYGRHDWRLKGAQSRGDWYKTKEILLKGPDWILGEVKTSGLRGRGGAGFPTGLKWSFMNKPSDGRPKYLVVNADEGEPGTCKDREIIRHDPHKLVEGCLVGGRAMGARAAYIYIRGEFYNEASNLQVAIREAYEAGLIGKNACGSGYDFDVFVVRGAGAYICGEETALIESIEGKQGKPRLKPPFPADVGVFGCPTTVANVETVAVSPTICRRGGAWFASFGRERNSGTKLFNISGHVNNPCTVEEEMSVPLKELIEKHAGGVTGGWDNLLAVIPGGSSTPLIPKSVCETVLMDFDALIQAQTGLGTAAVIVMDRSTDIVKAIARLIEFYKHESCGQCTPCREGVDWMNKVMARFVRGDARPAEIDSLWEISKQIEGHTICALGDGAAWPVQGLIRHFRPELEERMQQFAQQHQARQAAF

Broadly, the IC50 is the concentration needed to halve the response being measured. A low value points to greater potency in that assay. The compound `CCCCCCCCCC[C@H](O)[C@H]1CC[C@H]([C@H]2CC[C@H]([C@H](O)CCCCC(CCCCCCCC3=C[C@H](C)OC3=O)N=O)O2)O1` (some centres not stated) [10-oxime-guanacone] had an IC50 of 0.34 nM.

With `CCCCCCCCCCC(N=O)[C@H]1CC[C@@H]([C@@H]2CC[C@H]([C@H](O)CCCCCCCCCCC(CC3=C[C@H](C)OC3=O)N=O)O2)O1` (some centres not stated) [3-{13-Hydroxy-2-hydroxyimino-13-[5'-(1-hydroxyimino-undecyl)-octahydro-[2,2']bifuranyl-5-yl]-tridecyl}-5-methyl-5H-furan-2-one(4,24-didehydroxy-4,24-dihydroxyliminorolliniastatin-1)], it took 0.34 nM to reach half-maximal inhibition (IC50).
